# Bioassay records as filed in PubChem BioAssay.
# PHOSPHO1 inh: PHOSPHO1 (human) inhibition; Q8TCT1; recombinant PHOSPHO1, absorbance phosphatase assay; inhibition, % at 13.3 µM; 290,000 compounds, 1.1% hits; AID 1565; in the data active = inhibition above about 60%
# PGE2 EP2 inh: EP2 receptor (human) inhibition | AID 1422 | C6 glioma cells expressing human EP2, cAMP TR-FRET; cells stimulated with saturating PGE2 | inhibition, % at 25 µM | 260,000 compounds, 0.52% hits;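 active = percent inhibition above 40 after rounding to a whole number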;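 note: rat C6 glioma host cells with rolipram phosphodiesterase inhibitor present; the protocol text gives 20 µM as final concentration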
# PfGluPho inh: PfG6PD (Plasmodium falciparum) enzyme inhibition; 350,000 compounds, 0.78% hits; inhibition, % at 20 µM; PfGluPho enzyme, NADPH resazurin-diaphorase fluorescence;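 active = inhibition reaching at least a set limit at 20 µM in the primary screen, cut at about 59% in these data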
# Tb hexokinase: blocks Trypanosoma brucei hexokinase 1 activity; inhibition, % at 10 µM; recombinant TbHK1, G6PDH-coupled NADH A340; 220,000 compounds, 0.11% hits;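 active = inhibition of 50% or more in the single-dose primary screen; inactive = inhibition below 50%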
# EP2 mod: modulates human prostaglandin E2 receptor EP2 signaling; induction, % at 25 µM; EP2-expressing cells, cAMP HTRF FRET, PGE2 co-stimulation; P43116; 260,000 compounds, 0.83% hits; AID 940;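 active = compounds whose cAMP rise, as percent of the full-agonist control response, exceeds 60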;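 note: rat C6 glioma line stably carrying human EP2 under a CMV promoter; the protocol text gives 20 µM as final concentration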
# HKDC1 inhibitor: inhibitors of human hexokinase HKDC1 | Q2TB90 | recombinant HKDC1, G6PDH/diaphorase resazurin coupled fluorescence | inhibition, % at 20 µM | 340,000 compounds, 0.16% hits;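 active = inhibition above about 35% when tested at 20 µM, limit read from the data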
# Target sequence (Q2TB90 whole entry, looked up): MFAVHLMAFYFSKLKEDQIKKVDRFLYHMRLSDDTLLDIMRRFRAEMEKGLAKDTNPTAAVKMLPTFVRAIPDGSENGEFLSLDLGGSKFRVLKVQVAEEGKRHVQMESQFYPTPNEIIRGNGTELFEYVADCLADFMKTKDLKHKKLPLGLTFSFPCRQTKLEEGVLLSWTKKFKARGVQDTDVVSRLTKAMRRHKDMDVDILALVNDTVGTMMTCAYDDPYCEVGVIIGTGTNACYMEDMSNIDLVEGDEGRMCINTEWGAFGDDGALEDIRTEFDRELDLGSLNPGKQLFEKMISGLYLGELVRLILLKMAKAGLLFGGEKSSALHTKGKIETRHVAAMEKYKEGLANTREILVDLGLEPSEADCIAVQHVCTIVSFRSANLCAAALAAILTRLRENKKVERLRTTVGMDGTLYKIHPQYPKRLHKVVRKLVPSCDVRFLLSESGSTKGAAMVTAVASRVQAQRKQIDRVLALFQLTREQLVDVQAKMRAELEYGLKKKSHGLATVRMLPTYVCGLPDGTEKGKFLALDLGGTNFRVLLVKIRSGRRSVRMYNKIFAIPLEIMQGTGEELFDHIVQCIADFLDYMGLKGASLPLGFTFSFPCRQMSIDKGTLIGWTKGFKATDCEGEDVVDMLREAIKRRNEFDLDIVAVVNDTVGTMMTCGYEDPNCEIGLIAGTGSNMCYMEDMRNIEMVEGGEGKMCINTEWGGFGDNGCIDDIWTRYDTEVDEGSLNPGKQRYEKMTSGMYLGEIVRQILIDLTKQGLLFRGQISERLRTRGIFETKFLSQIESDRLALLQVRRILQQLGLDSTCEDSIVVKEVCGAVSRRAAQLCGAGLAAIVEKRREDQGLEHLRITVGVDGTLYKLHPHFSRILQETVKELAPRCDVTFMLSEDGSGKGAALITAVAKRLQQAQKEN
#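 Material – in-house recombinant HK5 (HKDC1) enzyme · Quantity – HKDC1 at 5 µg/mL · Buffer or medium – pH 8.0 Tris buffer with 10 mM MgCl2 · Reagent – glucose with 1 mM ATP · Dosing – single 20 µM dose · Times – reaction time 90 min, room temperature, protected from light · Technique – resorufin fluorescence at 613 nm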
# Numbers stand for hits; n = inactive; x = no result shown; ! = not confirmed by another sample. In the library only some 2.5% were active in any assay of this set; here they are far more common.
SMILES,PHOSPHO1 inh,PGE2 EP2 inh,PfGluPho inh,Tb hexokinase,EP2 mod,HKDC1 inhibitor
CN(C)CCCN1C(=O)C(O)=C(C(=O)c2cc3ccccc3o2)C1c1ccccc1 (stereo not drawn),n,x,n,n,62.0,n
O=C(N=c1ccn(-c2nc3ccccc3nc2NS(=O)(=O)c2ccccc2)cc1)c1cccs1,n,49,n,n,n,n
CC(=O)Nc1ccc2c(c1)/C(=C/c1ccc([N+](C)(C)C)cc1)c1ccccc1-2,x,47.9,x,x,n,x
COC(=O)CN1C(=O)C(=O)/C(=C(\O)c2ccccc2)C1c1ccc2c(c1)OCO2 (stereo not drawn),x,n,x,x,n,x
Cc1ccc(-n2nnnc2SCC(=O)c2cc(C)n(-c3cc(C)on3)c2C)c(C)c1,75.4,n,n,n,n,n
COc1ccc(-n2c(SCC(=O)Nc3cccc(Cl)c3C)nc3ccccc3c2=O)cc1OC,x,n,x,x,n,x
O=C(CSc1nccn1-c1ccc(Cl)cc1)Nc1ccc2c(c1)OCO2,89,n,n,n,n,n
COc1cc(/C=c2\sc3nc(-c4ccncc4)nn3c2=O)ccc1OC(C)=O,87,x,x,n,n,x
O=C(C1=C(O)C(=O)N(Cc2ccco2)C1c1cccnc1)c1cc2ccccc2o1 (stereo not drawn),n,46.9,n,n,n,n
COc1cccc(N2CCN(c3ncnc4c3[nH]c3ccc(F)cc34)CC2C)c1 (stereo not drawn),n,99,n,n,n,n
O=[N+]([O-])c1ccc(Sc2ccccc2Cl)nc1,97,n,n,n,n,n
CN(CC(=O)Nc1n[nH]c(=S)s1)S(=O)(=O)c1cccc2cccnc12,60,x,n,x,x,n
Cc1sc(NC(=O)CSc2ncnc3c2cnn3-c2ccccc2)c(C#N)c1C,x,n,x,x,n,x
CC(C)(C)c1cccc(P(=O)(c2ccccc2)c2ccccc2)c1O,n,n,n,n,66.2,n
CN1CCN(C(=O)CCCN2C(=O)/C(=C/c3ccc(Cl)cc3)SC2=S)CC1,x,x,n,x,x,n
c1coc(-c2nnc3sc(C4CCCCC4)nn23)c1,72,n,n,n,n,n
Brc1ccc(-c2cn3c(n2)SCC3)cc1,n,n,n,n,n,n
Oc1cccc(Nc2c3ccccc3nc3ccccc23)c1,61,x,n,x,x,n
O=C(C[n+]1ccc2ccccc2c1)c1ccc2ccc3ccccc3c2c1,x,59,x,x,n,x
COc1ccccc1Nc1nnc(SCC(=O)c2cc(C)n(CC3CCCO3)c2C)s1 (stereo not drawn),93,n,n,n,n,n
O=C(c1cccs1)N1CCN(Cc2ccc(F)cc2)CC1,x,n,x,x,n,x
COc1ccccc1-c1nn2c(C3COc4ccccc4O3)nnc2s1 (stereo not drawn),92,n,n,n,n,n
COc1ccc(NC(=O)c2ccc(NC(=O)CN3CCN(c4ccccc4O)CC3)cc2)cc1,x,x,n,x,x,x
COC(=O)C1=C(C(=O)OC)SC(=C2C(=S)C(C)(C)N(C(=O)CC(C)C)c3ccccc32)S1,84,n,n,n,n,n
CCOC(=O)c1sc(NC(=O)CSc2nc3ccc(CC)cc3cc2C#N)nc1C,x,n,x,x,n,x
SMILES,PHOSPHO1 inh,PGE2 EP2 inh,PfGluPho inh,Tb hexokinase,EP2 mod,HKDC1 inhibitor
COc1ccc(CCNC(=O)Cn2nc(C)n3c(cc4sccc43)c2=O)cc1,x,x,x,x,n,x
COc1ccc(-c2cc(C)nc(N)c2C#N)cc1,x,n,x,x,n,x
CCc1ccc(C(=O)CSc2n[nH]c(C)n2)cc1,101.7,n,n,n,n,n
O=C(NCc1ccco1)C(c1cccnc1)N(C(=O)Cn1nnc2ccccc21)c1cccc(F)c1 (stereo not drawn),x,n,x,x,n,x
CN1CCN(C(=O)CCN2C(=O)/C(=C\c3ccc(Cl)cc3Cl)SC2=S)CC1,83.6,n,n,n,n,n
CCOc1ccc(CC(=O)N2CCC(C(=O)c3nc4ccccc4s3)CC2)cc1,x,x,x,x,n,x
CCCC(=O)N(c1ccc2oc(=O)sc2c1)S(=O)(=O)c1cccs1,95,n,n,n,n,n
CCCc1nn(C(C)C(N)=O)c(=O)c2cc3ccsc3n12 (stereo not drawn),x,x,x,x,n,x
Cc1ccc(NC(=O)c2ccc(-n3cncn3)c([N+](=O)[O-])c2)cc1,n,n,n,n,n,n
CN(C)c1ccc(C(=C2C=CC(=[N+](C)C)C=C2)c2ccccc2)cc1,x,81,x,x,n,x
C[C@@]12CCC3[C@@](CCC4[C@@]3(C)CCC[C@@]4(C)C(=O)O)(CC1=O)C2 (stereo partly drawn),x,x,n,x,x,n
COc1ccc(CCNC(=O)CSc2ccc(-c3nc4ccccc4[nH]3)cn2)cc1OC,x,n,x,x,n,x
S=c1[nH]nc(NCCCN2CCOCC2)s1,62,n,n,n,n,n
CN1CCN(CCCBr)CC1,x,41.0,x,x,n,x
CSC1=C(C#N)C(c2ccc(C(C)C)cc2)CC(=O)N1 (stereo not drawn),n,n,n,n,n,n
O=C(Nc1cccc([N+](=O)[O-])c1)c1ccncc1,n,n,n,n,n,n
CCOC(=O)c1c(C)[nH]c(C)c1C(=O)CSc1nnc(-c2ccncc2)n1Cc1ccccc1,n,n,n,n,n,n
O=C(CSCCO)Nc1cccc(C(F)(F)F)c1,n,n,n,n,n,n
COc1ccc(C(=O)Oc2ccc(C(=S)N3CCCCC3)cc2OC)cc1,x,n,x,x,n,x
CCN(CC)c1ccc(-c2nc3cnccn3c2NC2CCCC2)cc1,62,n,n,n,n,n
COCCNc1nc2nonc2nc1NC(C)c1ccccc1Cl (stereo not drawn),60,n,n,n,n,n
CC(=O)Nc1ccc(-c2csc(N/N=C(/C)c3ccccc3)n2)cc1,n,n,n,n,n,n
CCc1nnc(NC(=O)CN2C(=O)c3ccccc3C2=O)s1,74.0,n,n,n,n,n
CC1=C(C)NC(=S)SC1,73,n,n,n,n,n
O=C(Nc1nnc(SCC(=O)N2CCOCC2)s1)c1ccccc1Cl,66,n,n,n,n,n
SMILES,PHOSPHO1 inh,PGE2 EP2 inh,PfGluPho inh,Tb hexokinase,EP2 mod,HKDC1 inhibitor
Nc1nc(CC(=O)CSc2nc3ccccc3s2)nc(Nc2ccc(F)cc2)n1,x,n,x,x,n,x
Cc1cc(C)c(NS(=O)(=O)c2ccc3[nH]c(=O)oc3c2)c(C)c1,x,n,x,x,n,x
COc1ccc(COc2cc(-c3cccc(OC)c3)nc3ccc(NC(=O)c4ccc(OC)cc4)cc23)cc1,67,n,n,n,n,n
COc1cccc(NC(=O)N2C3CCC2CC(O)(c2cccnc2)C3)c1 (stereo not drawn),x,n,x,x,n,x
Cc1n[nH]c(C)c1Cc1c(F)cccc1Cl,n,n,n,n,87,n
CCOC(=O)c1sc(=S)n(-c2ccc(F)c(F)c2)c1N,n,n,n,n,n,n
CSc1nc(N2CCOCC2)c2c(c1C#N)CC(C(C)C)OC2 (stereo not drawn),n,x,n,x,x,n
